# Rows were chosen to be rich in hits. Some 29% of all compounds tested hit in one or more screens of this group.
# CYP2C9 act = increases human cytochrome P450 2C9 activity. 96,000 compounds, 1.4% hits. P11712. recombinant CYP2C9, luciferin-H conversion, luminescence; active compounds read high; factor 1 = untreated enzyme, 0 = blocked. activation factor at 5 µM;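 active = activation factor of 2 or more for CYP2C9 at a 5 µM dose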;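 note: 0 = sulfaphenazole-blocked wells and 1 = vehicle-only wells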
# CYP2C19 inhib = human CYP2C19 inhibition | P33261 | CYP2C19 Supersomes, luciferin-H EGE luminescence, 30 min | inhibition, % at 5 µM | 96,000 compounds, 21% hits | AID 778;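 active = CYP2C19 inhibition above a set limit at 5 µM in the primary screen, cut at about 50% in these data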;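 note: plate controls were negative control wells for no effect and 2.5 mM tranylcypromine positive control for full effect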
# Target sequence (P33261 whole entry, looked up): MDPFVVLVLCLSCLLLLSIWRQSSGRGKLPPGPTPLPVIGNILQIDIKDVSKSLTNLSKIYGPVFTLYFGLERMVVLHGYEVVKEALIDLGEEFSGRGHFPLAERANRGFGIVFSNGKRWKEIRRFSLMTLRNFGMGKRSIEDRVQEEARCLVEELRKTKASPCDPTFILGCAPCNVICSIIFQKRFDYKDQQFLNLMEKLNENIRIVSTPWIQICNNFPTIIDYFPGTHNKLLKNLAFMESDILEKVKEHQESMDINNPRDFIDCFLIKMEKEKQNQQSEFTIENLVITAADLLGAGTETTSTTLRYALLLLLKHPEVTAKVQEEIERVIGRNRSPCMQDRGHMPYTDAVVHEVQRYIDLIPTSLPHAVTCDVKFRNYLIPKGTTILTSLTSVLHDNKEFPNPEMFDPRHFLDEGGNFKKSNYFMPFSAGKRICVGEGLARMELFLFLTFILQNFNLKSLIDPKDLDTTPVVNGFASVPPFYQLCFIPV
# tolC growth inh = blocks growth of E. coli BW25113 tolC mutant | 65,000 compounds, 2.2% hits | AID 573 | growth inhibition, % at 10 µM (by protocol) | OD615;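 active = growth inhibition at or above a cutoff equal to the mean over every tested compound plus 3 SD, cut at about 60% in these data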;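 note: growth measured after 20 h incubation at 37 °C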
#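 Test system – E. coli BW25113 ΔtolC::kan, tolC deletion mutant strain · Detection – OD at 615 nm · Buffer or medium – LB with kanamycin 50 µg/mL · Times – 20 h compound exposure of bacteria at 37 °C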
# E coli WT exp = blocks growth of wild type E. coli BW25113 | OD600 absorbance | growth inhibition, % at 100 µM | 98,000 compounds, 0.15% hits;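 active = growth inhibition above about 50% at one test dose, limit read from the data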;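 note: growth measured after 20 h incubation at 37 °C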
# CYP2C9 inhib = human CYP2C9 inhibition; CYP2C9 Supersomes, luciferin-H conversion, luminescence; P11712; 96,000 compounds, 20% hits; inhibition, % at 5 µM;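 active = blocking of liver enzyme CYP2C9 beyond about 50% at 5 µM, limit read from the data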
# CYP2C19 activ = activators of human cytochrome P450 2C19; AID 1025; recombinant CYP2C19, luciferin-H EGE luminescence; active compounds read high; 0 = fully inhibited enzyme, 1 = untreated enzyme; 96,000 tested, under 10 active; activation factor at 5 µM; P33261;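 active = activation factor of at least 2 at 5 µM in the primary screen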;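 note: 0 = wells with 2.5 mM tranylcypromine and 1 = vehicle-only wells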
# Active calls of the source: *; . = no result given.
SMILES,CYP2C9 act,CYP2C19 inhib,tolC growth inh,E coli WT exp,CYP2C9 inhib,CYP2C19 activ
Cc1ccc2c(c1)cc(CN(Cc1ccco1)S(=O)(=O)c1ccccc1)c1nnnn12,0.9,11,15,-4,11,0.9
Cc1cccc(C)c1OCC(=O)N1CC2(C)CC1CC(C)(C)C2 (stereo not drawn),1.2,61*,.,3,-22,0.4
COc1ccc(CNc2nc(SC)n[nH]2)cc1OC,0.9,36,-4,4,6,0.6
Cc1cc2c(nn1)CCC/C2=N\O,1.1,-10,-3,7,-14,1.1
O=C(NCc1ccc2c(c1)OCO2)c1cc2ccccc2o1,0.1,30,.,9,89*,0.7
Cc1ccc(CNCCC2=CCCCC2)cc1,1,94*,.,17,-4,0.1
CC(=O)N1CCc2cc(S(=O)(=O)NC(CC(C)C)C(=O)N3CCn4c3nc3ccccc34)ccc21 (stereo not drawn),0.4,51*,9,-1,57*,0.5
COc1ccc(C2N(c3cc(Cl)ccc3OC)C(=O)C3CCCN32)cc1 (stereo not drawn),1.8,77*,-16,-5,-85,0.2
COc1ccc(N(CC(=O)Nc2ccc3c(c2)OCO3)S(=O)(=O)c2c(C)nn(C)c2C)cc1,0.2,32,-4,1,79*,0.7
CCOC(=O)CCNC(=O)Nc1ccc2nc(C)n(Cc3ccccc3Cl)c(=O)c2c1,0.1,55*,6,-3,94*,0.4
CCCNC(=O)NC(=O)CSc1nc2cc(C(=O)OC)ccc2c(=O)n1-c1ccccc1,1,-3,.,4,5,1
CCOC(=O)c1ccc(NC(=O)NCc2ccncc2)cc1,0.3,24,5,26,73*,0.8
COCCNC(=O)Cn1nc(C(F)(F)F)c(Cl)c1C,0.8,40,-2,13,19,0.6
O=C(CN1C(=O)COc2ccccc21)N(Cc1cccnc1)Cc1cccc(F)c1,0.1,87*,-10,-1,91*,0.1
CCOC(=O)c1cnc2ccc(Br)cc2c1NCCO,0.8,3,2,3,16,1
O/N=C/c1ccc(OCC(O)COc2ccc(/C=N/O)cc2)cc1,0.8,25,4,-7,18,0.8
COc1ccc(N2CCN(C(=O)c3ccc(Oc4ccc(C(F)(F)F)cn4)cc3)CC2)cc1,0.9,19,.,-2,12,0.8
CCOC(=O)c1c(C)[nH]c(C(=O)OCC(=O)N2c3ccccc3CC2C)c1C (stereo not drawn),1,-8,4,4,-4,1.1
COc1ccc(C(=O)O/N=C(\C)c2ccccc2)cc1,0.1,52*,.,-3,88*,0.5
CCOC(=O)N1CCN(C(=O)c2ccc3c(=O)n(CCc4ccccc4)c(=O)[nH]c3c2)CC1,0.8,49,12,-8,17,0.5
Cc1ccc(N2CC(C(=O)N/N=C/c3cccc([N+](=O)[O-])c3)CC2=O)cc1 (stereo not drawn),0.6,25,.,2,36,0.7
COc1ccc(C2c3cc(OC)c(OC)cc3CCN2C2CC(=O)N(c3ccccc3)C2=O)cc1OC (stereo not drawn),0.5,16,.,-11,50,0.8
Cc1cccc(N(CC(=O)NC2CCCCC2)C(=O)c2c(C)noc2C)c1,0.7,2,5,-1,32,1
CC(=O)Nc1ccc(NC(=O)CSCCc2ccccn2)cc1,0.9,33,.,-2,7,0.7
CN(c1ccccc1)S(=O)(=O)c1ccc(NC(=O)c2ccc(-c3ccccc3)cc2)cc1,0.2,62*,.,-18,84*,0.4
SMILES,CYP2C9 act,CYP2C19 inhib,tolC growth inh,E coli WT exp,CYP2C9 inhib,CYP2C19 activ
COc1ccc(C(=O)c2oc3ccccc3c2NC(C)=O)cc1,0.5,37,.,-6,48,0.6
COc1cc2c(C(=O)NCCCN3CCN(c4cccc(Cl)c4)CC3)cn(C)c(=O)c2cc1OC,0.8,22,2,1,18,0.8
COc1cccc(C(=O)CN2C3=NCCCN3c3ccccc32)c1,1,10,9,3,1,0.9
CCOc1ccccc1N1CC(C(=O)N2CCc3ccccc32)CC1=O (stereo not drawn),0.9,5,.,7,15,0.9
Cc1cc(Nc2ccccc2)n(CCO)n1,0.8,6,.,3,17,0.9
Cn1c(Oc2ccc(Cl)cc2)c(C=O)c2ccccc21,0.7,58*,.,-5,30,0.4
Cc1cccc(N2CCCC2=Nc2ccc(Br)cc2C#N)c1,0.9,2,.,-8,6,1
Cc1noc(C)c1COC(=O)c1cc2c3ccccc3n(C)c2s1,0.2,57*,29,-24,81*,0.4
Cc1cc(N)n2ncc(-c3ccccc3)c2n1,0.7,38,-9,5,35,0.6
C=CCSc1nnc(-c2ccncc2)n1-c1ccc(OCC)cc1,0.5,99*,12,0,54*,0
CCOC(=O)C(Cc1ccccc1)NC(=O)Cn1nnc(-c2ccc(SC)cc2)n1 (stereo not drawn),0.9,67*,.,-19,15,0.3
CS(=O)(=O)N(Cc1nnc(-c2cccs2)o1)c1ccc(Cl)cc1F,0.1,99*,20,5,88*,0
Cc1cccc(-c2cc3nc4c(c(NCc5ccco5)n3n2)CCCC4)c1,0.7,15,.,-16,35,0.8
O=C(Cc1sc(-c2ccccc2Cl)nc1-c1ccccc1)Nc1ccccc1,0.6,25,.,-5,37,0.8
Cc1ccc(C)c(NC(=O)CSc2nnc(CSc3nc(C)cc(C)n3)n2Cc2ccco2)c1,0.5,34,7,-1,51*,0.7
COc1ccc2c(c1OC)C(=O)OC2CC(=O)c1ccc(O)cc1 (stereo not drawn),0.6,72*,-6,3,38,0.3
CCCCn1c(SCC(=O)N2CCN(c3ccccc3)CC2)nc2ccsc2c1=O,0.1,51*,51,-24,88*,0.5
COc1ccc(-c2nnc(SCc3ncc(-c4ccccc4)o3)o2)cc1,0.7,87*,14,-15,28,0.1
Cc1ccc(C(N)=S)c(C)c1,.,.,-6,13,.,.
c1ccc2c(c1)[nH]c1c(N3CCC4(CC3)OCCO4)ncnc12,0.6,68*,-4,2,38,0.3
CCC(OC(=O)c1cc2sccc2n1C)C(=O)NCC1CCCO1 (stereo not drawn),0.9,25,2,5,11,0.8
Cc1ccc(-n2ccnc2SCC(=O)N(CC(C)C)C2CCS(=O)(=O)C2)c(C)c1 (stereo not drawn),0.9,32,2,1,14,0.7
O=C(Nc1ccc(S(=O)(=O)N2CCCCC2)cc1)c1ccccc1Cl,0.7,22,.,-13,33,0.8
CCn1c(SCC(=O)N2CCN(c3ccc(F)cc3)CC2)nc2ccccc2c1=O,0.4,63*,12,-4,59*,0.4

# Screening results deposited in PubChem BioAssay by several laboratories.
